pIC50: −log10 of the molar value.
Assays:
[1] = target: Tyrosine-protein kinase JAK2 (Homo sapiens, UniProt O60674, V617F); assay: Inhibition of JAK2 V617F mutant in human SET2 cells; format: cell-based
Summary of the method: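 Cell proliferation assay. IC50 is the concentration that inhibits proliferation by 50%, taken from dose–response curves. Mean ± SEM of at least three independent experiments.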

[2] = Metabolic stability in human liver microsomes assessed as half life; format: ADME, Microsome
BaF3 [3] = assay: Induction of cell cycle arrest in mouse BaF3 cells harbouring JAK2 […] mutant assessed as accumulation of cells at G0/G1 phase at 16 nM incubated for 24 hrs by propidium iodide staining based flow cytometry analysis (reference value: 56.85 %); format: functional
BaF3 [4] = assay: Induction of cell cycle arrest in mouse BaF3 cells harbouring JAK2 […] mutant assessed as accumulation of cells at G2/M phase at 0.5 nM incubated for 24 hrs by propidium iodide staining based flow cytometry analysis (reference value: 9.34 %); format: functional
BaF3 [5] = assay: Induction of cell cycle arrest in mouse BaF3 cells harbouring JAK2 […] mutant assessed as accumulation of cells at S phase at 0.5 nM incubated for 24 hrs by propidium iodide staining based flow cytometry analysis (reference value: 33.80 %); format: functional
BaF3 [6] = assay: Induction of cell cycle arrest in mouse BaF3 cells harbouring JAK2 […] mutant assessed as accumulation of cells at G0/G1 phase at 2 nM incubated for 24 hrs by propidium iodide staining based flow cytometry analysis (reference value: 56.85 %); format: functional
BaF3 [7] = assay: Induction of cell cycle arrest in mouse BaF3 cells harbouring JAK2 […] mutant assessed as accumulation of cells at G0/G1 phase at 4 nM incubated for 24 hrs by propidium iodide staining based flow cytometry analysis (reference value: 56.85 %); format: functional
BaF3 [8] = assay: Induction of cell cycle arrest in mouse BaF3 cells harbouring JAK2 […] mutant assessed as accumulation of cells at S phase at 4 nM incubated for 24 hrs by propidium iodide staining based flow cytometry analysis (reference value: 33.80 %); format: functional
BaF3 [9] = assay: Induction of cell cycle arrest in mouse BaF3 cells harbouring JAK2 […] mutant assessed as accumulation of cells at G0/G1 phase at 8 nM incubated for 24 hrs by propidium iodide staining based flow cytometry analysis (reference value: 56.85 %); format: functional
BaF3 [10] = assay: Induction of cell cycle arrest in mouse BaF3 cells harbouring JAK2 […] mutant assessed as accumulation of cells at G2/M phase at 8 nM incubated for 24 hrs by propidium iodide staining based flow cytometry analysis (reference value: 9.34 %); format: functional
BaF3 [11] = assay: Induction of cell cycle arrest in mouse BaF3 cells harbouring JAK2 […] mutant assessed as accumulation of cells at S phase at 8 nM incubated for 24 hrs by propidium iodide staining based flow cytometry analysis (reference value: 33.80 %); format: functional
BaF3 [12] = assay: Induction of cell cycle arrest in mouse BaF3 cells harbouring JAK2 […] mutant assessed as accumulation of cells at S phase at 16 nM incubated for 24 hrs by propidium iodide staining based flow cytometry analysis (reference value: 33.80 %); format: functional
BaF3 [13] = assay: Induction of apoptosis in mouse BaF3 cells harbouring JAK2 V617F mutant assessed as viable cells at 20 nM incubated for 24 hrs by Annexin V / propidium iodide staining based flow cytometry analysis (reference value: 72.8 %); format: functional; settings: read-out: Activity
Summary of the method: (§1)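 Ba/F3 JAK2V617F cells exposed to compound at 20, 40, 80, 160 and 320 nM, then analysed for apoptosis by flow cytometry. Significance vs control by Dunnett's t test.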

BaF3 [14] = assay: Induction of apoptosis in mouse BaF3 cells harbouring JAK2 V617F mutant assessed as late apoptotic cells at 20 nM incubated for 24 hrs by Annexin V / propidium iodide staining based flow cytometry analysis (reference value: 12.2 %); format: functional; summary of the method: as §1
BaF3 [15] = assay: Induction of apoptosis in mouse BaF3 cells harbouring JAK2 V617F mutant assessed as necrotic cells at 20 nM incubated for 24 hrs by Annexin V / propidium iodide staining based flow cytometry analysis (reference value: 0.64 %); format: functional; summary of the method: as §1
BaF3 [16] = assay: Induction of apoptosis in mouse BaF3 cells harbouring JAK2 V617F mutant assessed as viable cells at 40 nM incubated for 24 hrs by Annexin V / propidium iodide staining based flow cytometry analysis (reference value: 72.8 %); format: functional; settings: read-out: Activity; summary of the method: as §1
BaF3 [17] = assay: Induction of apoptosis in mouse BaF3 cells harbouring JAK2 V617F mutant assessed as early apoptotic cells at 40 nM incubated for 24 hrs by Annexin V / propidium iodide staining based flow cytometry analysis (reference value: 14.4 %); format: functional; summary of the method: as §1
BaF3 [18] = assay: Induction of apoptosis in mouse BaF3 cells harbouring JAK2 V617F mutant assessed as late apoptotic cells at 40 nM incubated for 24 hrs by Annexin V / propidium iodide staining based flow cytometry analysis (reference value: 12.2 %); format: functional; summary of the method: as §1
BaF3 [19] = assay: Induction of apoptosis in mouse BaF3 cells harbouring JAK2 V617F mutant assessed as viable cells at 80 nM incubated for 24 hrs by Annexin V / propidium iodide staining based flow cytometry analysis (reference value: 72.8 %); format: functional; settings: read-out: Activity; summary of the method: as §1
BaF3 [20] = assay: Induction of apoptosis in mouse BaF3 cells harbouring JAK2 V617F mutant assessed as early apoptotic cells at 80 nM incubated for 24 hrs by Annexin V / propidium iodide staining based flow cytometry analysis (reference value: 14.4 %); format: functional; summary of the method: as §1
BaF3 [21] = assay: Induction of apoptosis in mouse BaF3 cells harbouring JAK2 V617F mutant assessed as late apoptotic cells at 80 nM incubated for 24 hrs by Annexin V / propidium iodide staining based flow cytometry analysis (reference value: 12.2 %); format: functional; summary of the method: as §1
BaF3 [22] = assay: Induction of apoptosis in mouse BaF3 cells harbouring JAK2 V617F mutant assessed as viable cells at 160 nM incubated for 24 hrs by Annexin V / propidium iodide staining based flow cytometry analysis (reference value: 72.8 %); format: functional; settings: read-out: Activity; summary of the method: as §1
BaF3 [23] = assay: Induction of apoptosis in mouse BaF3 cells harbouring JAK2 V617F mutant assessed as early apoptotic cells at 160 nM incubated for 24 hrs by Annexin V / propidium iodide staining based flow cytometry analysis (reference value: 14.4 %); format: functional; summary of the method: as §1
BaF3 [24] = assay: Induction of apoptosis in mouse BaF3 cells harbouring JAK2 V617F mutant assessed as late apoptotic cells at 160 nM incubated for 24 hrs by Annexin V / propidium iodide staining based flow cytometry analysis (reference value: 12.2 %); format: functional; summary of the method: as §1
BaF3 [25] = assay: Induction of apoptosis in mouse BaF3 cells harbouring JAK2 V617F mutant assessed as viable cells at 320 nM incubated for 24 hrs by Annexin V / propidium iodide staining based flow cytometry analysis (reference value: 72.8 %); format: functional; settings: read-out: Activity; summary of the method: as §1
BaF3 [26] = assay: Induction of apoptosis in mouse BaF3 cells harbouring JAK2 V617F mutant assessed as late apoptotic cells at 320 nM incubated for 24 hrs by Annexin V / propidium iodide staining based flow cytometry analysis (reference value: 12.2 %); format: functional; summary of the method: as §1
[27] = Selectivity ratio of IC50 for TYK2 (unknown origin) to IC50 for JAK2 (unknown origin)
[28] = Selectivity ratio of IC50 for FLT3 (unknown origin) to IC50 for JAK2 (unknown origin)

Tyrosine-protein kinase JAK2, sequence (O60674 whole entry V617F): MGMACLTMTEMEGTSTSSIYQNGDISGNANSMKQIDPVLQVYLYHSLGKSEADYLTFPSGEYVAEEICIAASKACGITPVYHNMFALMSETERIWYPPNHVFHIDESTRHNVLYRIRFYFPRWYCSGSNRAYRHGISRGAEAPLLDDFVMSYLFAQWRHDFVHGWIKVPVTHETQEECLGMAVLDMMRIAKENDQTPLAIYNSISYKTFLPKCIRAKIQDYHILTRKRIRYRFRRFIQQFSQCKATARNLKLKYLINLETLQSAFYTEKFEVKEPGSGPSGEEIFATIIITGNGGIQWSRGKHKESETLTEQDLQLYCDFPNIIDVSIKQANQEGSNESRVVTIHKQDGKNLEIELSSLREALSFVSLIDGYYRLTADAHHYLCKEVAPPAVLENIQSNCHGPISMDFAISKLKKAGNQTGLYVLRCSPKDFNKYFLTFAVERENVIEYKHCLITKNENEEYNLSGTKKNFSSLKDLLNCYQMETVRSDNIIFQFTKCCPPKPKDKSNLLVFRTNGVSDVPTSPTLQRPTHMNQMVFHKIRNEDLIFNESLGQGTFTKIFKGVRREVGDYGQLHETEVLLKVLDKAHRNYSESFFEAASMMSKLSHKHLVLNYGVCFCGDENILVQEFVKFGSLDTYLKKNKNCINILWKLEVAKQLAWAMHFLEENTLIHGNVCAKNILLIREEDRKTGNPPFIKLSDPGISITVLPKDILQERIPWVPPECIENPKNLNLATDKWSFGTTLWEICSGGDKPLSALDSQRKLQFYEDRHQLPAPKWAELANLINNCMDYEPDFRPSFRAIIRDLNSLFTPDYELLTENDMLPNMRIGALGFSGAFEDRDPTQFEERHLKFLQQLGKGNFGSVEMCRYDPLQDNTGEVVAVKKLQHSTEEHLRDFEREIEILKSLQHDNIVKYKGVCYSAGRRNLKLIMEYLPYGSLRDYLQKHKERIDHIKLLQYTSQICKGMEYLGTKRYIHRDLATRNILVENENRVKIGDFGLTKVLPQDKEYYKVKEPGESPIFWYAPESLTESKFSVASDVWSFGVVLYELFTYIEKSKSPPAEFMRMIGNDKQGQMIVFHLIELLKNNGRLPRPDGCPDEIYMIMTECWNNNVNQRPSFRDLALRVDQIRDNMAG

SMILES	pIC50 [1]	half-life [2] [min]	Activity (BaF3 [3]) [%]	Activity (BaF3 [4]) [%]	Activity (BaF3 [5]) [%]	Activity (BaF3 [6]) [%]	Activity (BaF3 [7]) [%]	Activity (BaF3 [8]) [%]	Activity (BaF3 [9]) [%]	Activity (BaF3 [10]) [%]	Activity (BaF3 [11]) [%]	Activity (BaF3 [12]) [%]	viability at 0.02 µM (BaF3 [13]) [%]	Activity (BaF3 [14]) [%]	Activity (BaF3 [15]) [%]	viability at 0.04 µM (BaF3 [16]) [%]	Activity (BaF3 [17]) [%]	Activity (BaF3 [18]) [%]	viability at 0.08 µM (BaF3 [19]) [%]	Activity (BaF3 [20]) [%]	also measured
C=CS(=O)(=O)NCc1ccc(Nc2ncc(C)c(-c3cnn(C(C)C)c3)n2)cc1	7.35	> 120	69.31	9.03	31.74	61.14	62.95	29.44	63.86	8.38	27.77	20.76	53.7	20	1.61	44.1	26.4	26.2	22.3	35.7	Activity (BaF3 [21]): 38.7%; viability at 0.16 µM (BaF3 [22]): 22.9%; Activity (BaF3 [23]): 37.5%; Activity (BaF3 [24]): 35.8%; viability at 0.32 µM (BaF3 [25]): 24.5%; Activity (BaF3 [26]): 40.1%; Ratio IC50 [27]: 41.2; Ratio IC50 [28]: 93.4
Cc1cnc(Nc2ccc3c(c2)CCN(C(=O)/C=C/CN(C)C)C3)nc1-c1cnn(C(C)C)c1	6.32	54.6	59.42	9.64	34.4	56.54	57.34	33.33	58.82	8.98	32.2	31.63	68.6	12	1.04	61.1	22.4	15.6	38.8	33.2	Activity (BaF3 [21]): 25.4%; viability at 0.16 µM (BaF3 [22]): 19.4%; Activity (BaF3 [23]): 48.1%; Activity (BaF3 [24]): 30.7%; viability at 0.32 µM (BaF3 [25]): 14.3%; Activity (BaF3 [26]): 35.2%; Ratio IC50 [27]: 25; Ratio IC50 [28]: 20.7
